Source: PubChem BioAssay
Compounds with a hit are over-represented: about 2.2% of the library has one in this group of screens.
MT stabilizer: microtubule stabilizers in HeLa cells; HeLa tubulin immunostaining HCS, 24 h; share of cells brighter than vehicle mean+2SD; % tubulin-high responders, % at 10 µM; 200,000 compounds, 0.83% hits; AID 2205;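 active = plate Z-score above 3 for both tubulin-high and condensed-nucleus cell shares, with cell loss under 80%, at 10 µM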;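 also: anti alpha tubulin signal scored within the nucleus-defined area of each cell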
b-catenin transl: beta-catenin nuclear translocation modulation | 190,000 compounds, 0.3% hits | nuclear translocation activity, % at 5 µM | HeLa beta-catenin nuclear translocation, immunofluorescence imaging;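 active = nuclear translocation activity above 50% at 5 µM, with a well cell count of 50 or more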;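 also: per-cell ratio of nuclear to cytoplasmic median beta-catenin stain intensity; plate controls were DMSO negative control for no effect and GSK-3 inhibitor IX positive control for full effect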
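Test system: human HeLa cells, native beta-catenin. Compound dosing: 5 µM primary single dose, 0.1% DMSO, 0.02–20 µM confirmation series. Incubation: compound exposure 24 h at 37°C. Detection: beta-catenin immunostaining with DAPI counterstain, 20x imaging, 6 fields/well. Read-out basis: Nuclear/cytoplasmic beta-catenin signal ratio, % activation.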
BaF3 parental: parental Ba/F3 viability inhibition as JAK2V617F counter-screen; 220,000 compounds, 1.1% hits; CellTiter-Glo ATP luminescence; inhibition, % at 5.6 µM;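 active = inhibition above a per-campaign cutoff, the mean inhibition of all tested compounds plus 3 SD, cut at about 27% in these data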;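 also: 0% = DMSO wells and 100% = JAK Inhibitor I control wells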
IEC-6 tox: IEC-6 cytotoxicity, counter-screen for KLF5 inhibitors; 290,000 compounds, 0.78% hits; luminescence viability; inhibition, % at 5 µM; AID 1825; in the data active = inhibition above about 22%;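 also: 0% = plate median of test compound wells and 100% = cytotoxic reference compound wells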
APP 5UTR inh: APP translation inhibition | SH-SY5Y APP 5'UTR-luciferase reporter, luminescence | inhibition, % at 2 µM | 190,000 compounds, 0.82% hits | AID 1285;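 active = inhibition above a set limit, derived from the sample mean plus 3 SD, cut at about 45% in these data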
Ba/F3 V617F tox: lowers viability of Ba/F3 cells expressing EpoR and JAK2V617F; inhibition, % at 5.6 µM; ATP luminescence; 220,000 compounds, 1.1% hits;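 active = inhibition above the campaign mean plus 3 SD over all tested compounds, cut at about 24% in these data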;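 also: cytokine-independent growth of Ba/F3 cells driven by EpoR plus mutant JAK2; 0% = DMSO-treated cells and 100% = JAK inhibitor I control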
Numbers without * were called inactive; . = no result given.

SMILES | MT stabilizer | b-catenin transl | BaF3 parental | IEC-6 tox | APP 5UTR inh | Ba/F3 V617F tox
Cc1ccc(N/C(N)=N/c2nc3c(c(=O)[nH]2)CCCC3)c(C)c1 | 20* | 10 | 4 | 2 | -16 | 1
CC12CC3CC(C)(C1)CC(C(=O)NCc1cccnc1)(C3)C2 | . | . | . | -5 | . | .
Cc1ccc(C2CC(=O)Nc3c2ccc2ccccc32)cc1[N+](=O)[O-] (centres undefined) | 3 | -1 | 2 | 2 | 18 | -4
S=c1[nH]cc(-c2ccccc2)n1-c1ccccc1 | 2 | -2 | 2 | -13 | 9 | -2
O=C(N/N=C/c1ccc(Cl)cc1Cl)c1n[nH]c2c1CCCC2 | 22* | 20 | 2 | 8 | 10 | 4
CCOCCCNC(=O)/C(C#N)=C/c1cc(OC)c(O)c([N+](=O)[O-])c1 | 24* | 1 | 12 | 2 | 25 | 6
O=C(O)c1ccc(Cl)c(S(=O)(=O)NCC2CCCO2)c1 (centres undefined) | 2 | -2 | 3 | -2 | 57* | 2
COc1cc(C(=O)NCC(=O)N/N=C(\C)Cc2ccccc2)cc(OC)c1OC | . | . | . | 0 | . | .
O=C1CC(/C=C/c2ccccn2)=Nc2ccccc2N1 | 7.4* | 0 | 4 | 6 | -51 | -1
Cc1ccc(Cl)cc1N1CCN(C(CC(C)C)c2nnnn2CC2CCCO2)CC1 (centres undefined) | 4 | 0 | 3 | -4 | 6 | -2
O=c1c2ccccc2nc2n1C(CSc1ccccc1)CS2 (centres undefined) | 4 | -5 | 1 | 4 | -17 | -1
C/C(=N\NC(=S)NCc1ccccc1)c1ccco1 | 4 | -2 | 67* | -3 | -11 | -1
CCOC(=O)C1CCN(S(=O)(=O)c2cc(C(=O)OC)n(C)c2)CC1 | . | . | . | -6 | . | .
Cc1ccc(/C=N/NC(=O)CCn2nc(C)cc2C)c(C)c1 | 27* | 41 | 5 | -2 | 5 | 0
CCCC1=[N+](CC(=O)c2ccccc2)CCn2c(C)ccc21 | 2 | . | 27* | 6 | -4 | 32*
CNC(=O)C(C#N)(Cc1cc(C(C)=O)ccc1OC)Cc1cc(C(C)=O)ccc1OC | . | . | . | 4 | . | .
COc1ccc(C2=NS(=O)(=O)N(C)C(C(=O)NCc3ccc4c(c3)OCO4)=C2)cc1OC | . | . | . | 1 | . | .
CCc1cc(-c2n[nH]c(C)c2-c2ccccc2Cl)c(O)cc1OC | . | . | . | -2 | . | .
COc1ccc(COc2cc(-c3cccc(OC)c3)nc3ccc(N)cc23)cc1 | 7 | . | 84* | 6 | 96* | 81*
CCC(NC(=S)NC1CCCCC1)c1ccc(C(C)C)cc1 (centres undefined) | . | . | . | -6 | . | .
CCOC(=O)c1c(-c2ccccc2)oc2cc(CN(C)C)c(O)c(CN(C)C)c12 | 1 | . | 2 | 4 | 53* | -1
Cc1ccc(NC(=S)NNC(=O)CSc2nc3ccccc3c(=O)n2-c2ccc(C)cc2)cc1 | 2 | 1 | 43* | -1 | -13 | 2
CCOc1ccccc1N(CC(=O)N1CCCC1)S(C)(=O)=O | . | . | . | 2 | . | .
CC(=O)NCCc1nc2cc(NC(=O)c3ccc([N+](=O)[O-])cc3)ccc2n1C | . | . | . | -4 | . | .
CCOc1ccc(N2CCc3c(C)nc(SC)nc32)cc1 | 31* | 125* | 0 | -5 | -6 | -1
SMILES | MT stabilizer | b-catenin transl | BaF3 parental | IEC-6 tox | APP 5UTR inh | Ba/F3 V617F tox
CC(C)(C)OC(=O)NCCCC[C@H](NC(=O)c1nc[nH]c1C(=O)N1CCN(C(=O)OC(C)(C)C)CC1)C(=O)OC(C)(C)C | 2 | 1 | -6 | 9 | -17 | 4
O=C(Nc1ccc(OC(=O)c2ccco2)cc1)c1ccco1 | 2 | -3 | 4 | 0 | -11 | -3
O=C(N/N=C/C=C/c1ccccc1)c1n[nH]c2c1CCC2 | 25* | 176* | 7 | 11 | 60* | 10
C/C(=N\NC(=O)c1cc(-c2cccnc2)nc2ccccc12)c1ccccc1O | 1 | -3 | 6 | 10 | 56* | -1
CCCc1cc(C(=O)Nc2cc(OC)ccc2OC)cs1 | . | . | . | 10 | . | .
COc1cccc(NC(=O)Nc2cccc(C(=O)O)c2)c1 | 2 | -3 | 1 | -4 | 51* | -2
CC1(C)N=c2ccc([N+](=O)[O-])c(N)c2=[N+]1[O-] | . | 2 | 63* | -2 | . | 69*
O=C(O)c1ccccc1Nc1cc(Cl)c2nonc2c1[N+](=O)[O-] | . | . | . | -4 | . | .
C=CCNC(=S)/N=c1/ccccn1C | . | 0 | 0 | 1 | . | -1
CCN(CC)CCCN(C(=O)c1ccc(OC)cc1)c1nc(-c2ccc(OC)cc2)cs1 | . | . | . | 13 | . | .
C=CCN=c1scc(-c2ccccc2)n1/N=C/c1ccccn1 | 4 | 3 | 57* | 31* | -99 | 53*
N#CC1=C(N)NC(SCC(=O)O)=C(C#N)C12CCCC2 | 7 | -6 | -1 | -5 | 5 | -4
CCN1CCN(CCCN(Cc2ccco2)C(=S)Nc2ccc(Cl)c(C)c2)CC1 | 6 | -4 | 28* | 5 | -8 | 38*
Cc1nn(C)c(C)c1CNC(=O)c1nn2c(c1Cl)NC(c1cccs1)CC2C(F)(F)F (centres undefined) | 2 | 0 | 32* | 4 | 3 | 15
CCOc1ccc(/C=N/NC(=O)c2[nH]ncc2Br)c(O)c1 | 3 | 1 | 7 | 29* | -24 | 21
CC(C)C[C@@H](C(=O)NCc1ccco1)N1C(=O)N2CCc3c([nH]c4ccccc34)[C@@]2(C)C1=O | . | . | . | -1 | . | .
Cc1ccc(OCc2cc(C(=O)N(C)CCc3nc4ccccc4[nH]3)no2)cc1C | . | . | . | -4 | . | .
N#C/C(=C\c1ccco1)C(=O)NCc1ccccc1 | 3 | -2 | 2 | 0 | -11 | 1
Cc1ccc(N/C(N)=N/c2nc(C)cc(N3CCCCC3)n2)c(C)c1 | 4 | -3 | 66* | 21 | 12 | 71*
Cn1c(SC2=CS(=O)(=O)c3ccccc32)nc2ccccc21 | 2 | 2 | 65* | 21 | 72* | 89*
CCn1c(C)[n+](Cc2ccccc2)c2ccc(C(=O)OC)cc21 | 3 | -2 | 37* | -7 | -9 | 16
Cn1nc(CC(=O)Nc2ccc3c(c2)OCCO3)c2ccccc2c1=O | 4 | . | 53* | 8 | 5 | 48*
CCCNS(=O)(=O)c1ccc(CCC(=O)Nc2ccc3c(c2)OCCO3)cc1 | 4 | -2 | 3 | -2 | 6 | -3
CCCCc1cc(=O)oc2cc(C)cc(OCC(=O)NC(Cc3ccc(Cl)cc3)C(=O)O)c12 (centres undefined) | . | . | . | -5 | . | .
Cc1cccc(OCC(=O)Nc2ccc3c(c2)OCO3)c1C | 3 | -2 | 4 | 0 | -26 | 3
